From PubChem BioAssay
In the library only some 2.2% were active in any assay of this set; here they are far more common.
Ecoli rRNA inh: selective bacterial rRNA inhibition in E. coli. E. coli WT GFP vs humanized-ribosome RFP mutants, fluorescence, 24 h; stronger effect = lower value; DMSO median 0, no signal -100. actives 1.6% (n = 350,000). GFP signal change (wild-type ribosome), % (test concentration not listed);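 active = significant combined selectivity score with lowered wild-type GFP, culture density cut under 30%, mutant RFP and density less affected; inactive = any of these conditions unmet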
SUMO Mot1 rescue: inhibitors of SUMOylation pathway: yeast Mot1-301 growth rescue; S. cerevisiae Mot1-301 growth rescue, ATP luminescence, 38.5C; percent above DMSO median, 100 means doubled; growth rescue, % at 18.8 µM; actives 1% (n = 320,000); AID 2716;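 active = every valid replicate shows activation above 250% relative to neutral control wells; inactive = the rest, any valid replicate at or below 250%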;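 note: OY570 slx delta 5 strain wells were the positive control but not used for scaling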
Yeast superoxide: lowers age-related superoxide in aged yeast cells; S. cerevisiae aged cells, superoxide DHE fluorescence; stronger effect = lower value; superoxide response (% of plate mean), % at 10 µM; actives 0.18% (n = 330,000);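 active = superoxide response under a set limit, about three screen SD below normal, cut at about 65% in these data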;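 note: yeast aged for seven days with compound at 30 °C before DHE staining; 100% = average MFI of all compound-treated wells on the plate with controls excluded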
Cneo AK release: Cryptococcus neoformans lysis via adenylate kinase release; C. neoformans lysis, adenylate kinase release luminescence, 4 h; normalised: neutral wells 0, clomiphene wells 100; actives 0.2% (n = 360,000); AID 651654; lysis activity, % at 15 µM;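 active = mean lysis activity across replicates of at least 80%, whatever share of replicates individually reach that level; inactive = mean lysis activity below 80%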
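Assay system: Cryptococcus neoformans yeast cells / Dosing: single-point compound dose / Timing: 4 h at 37 °C static, read 1 h later / Measured by: luminescence of released adenylate kinase using an AK detection reagent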
PglD inh: PglD (C. jejuni) enzyme inhibition; purified PglD enzyme, DTNB colorimetric CoA detection; inhibition, % at 12.5 µM; actives 0.098% (n = 360,000); in the data active = inhibition above about 16%, passing the limit was not always enough
The depositor's hits bear a star; . = not tested or not shown; + = active, no number; ! = not confirmed by another sample.

SMILES	Ecoli rRNA inh	SUMO Mot1 rescue	Yeast superoxide	Cneo AK release	PglD inh
O=C(O)c1cccc(S(=O)(=O)N2CCN(c3ccccn3)CC2)c1	-3	-8	95	0	-7
O=C(Nc1ccc(OC(F)(F)F)cc1)N1CCN(c2ccnc3cc(Cl)ccc23)CC1	-29*	33	113	.	.
Cn1c(N)c(C(=O)COC(=O)CSc2ccccc2)c(=O)n(C)c1=O	-18*	-7	83	.	.
CCN1CCN(Cc2ccc(NC(=O)c3ccc(C)c(NC(=O)c4nccnc4N)c3)cc2C(F)(F)F)CC1	-8	10	96	6	8
FC(F)(F)c1cccc(NC(=S)NC2CCCC2)c1	.	17	112	.	.
CCC(C)c1ccc(NC(=S)N2CCN(c3ccccn3)CC2)cc1 (stereo not given)	-27	74	107	105*	5
C[C@H](CO)N1C[C@H](C)[C@H](CN(C)S(=O)(=O)c2ccc(F)cc2)Oc2ccc(NC(=O)CCC(F)(F)F)cc2CC1=O	2	.	.	-1	0
CCCc1[nH]n(-c2nc3ccccc3s2)c(=O)c1C=NCCCN(CC)CC	-22*	1	87	.	.
COCC#Cc1cnc2c(c1)C(=O)N([C@@H](C)CO)C[C@H](C)[C@@H](CN(C)C(=O)C1CCCCC1)O2	2	.	.	1	1
C[C@@H]1CN([C@@H](C)CO)C(=O)c2cccc(NC(=O)c3ccncc3)c2O[C@H]1CN(C)CC1CCCCC1	-7	.	.	4	-2
COc1ccc(NC(=O)Nc2ccc3c(c2)C(=O)N([C@H](C)CO)C[C@@H](C)[C@@H](CN(C)Cc2ccc4c(c2)OCO4)OCCCC[C@H](C)O3)cc1	-34*!	.	.	0	3
O=C(O)C(=Cc1ccncc1)c1cccc2ccccc12	-10	.	.	-1	-3
O=C(C[C@H]1CC[C@@H]2[C@H](COC[C@@H](O)CN2Cc2cccc(C(F)(F)F)c2)O1)NCCc1ccccc1	-12	.	.	-1	45
O=S1(=O)N[C@H](Cc2ccccc2)COc2cc(N3CCC[C@H]3CO)ccc21	-13	.	.	.	.
CO[C@@H]1CN(C)C(=O)c2ccc(NS(C)(=O)=O)cc2OC[C@H](C)N(CC2CCOCC2)C[C@H]1C	2	.	.	-2	-43
O=C(Cn1c2[n+](c3ccc(C(F)(F)F)cc31)CCCCC2)c1ccc2c(c1)OCCO2	-38*	10	95	.	.
CCOc1cc(C(=O)N=c2sccn2C)ccc1OC(F)F	-26*	-15	86	0	3
O=C(C1COc2ccccc2O1)N1CCN(c2nc3ccccc3s2)CC1 (stereo not given)	-32	3	115	-1	-2
C[C@@H]1CN([C@H](C)CO)C(=O)c2cccc(NS(=O)(=O)c3cn(C)cn3)c2O[C@@H]1CN(C)Cc1ccccc1	2	.	.	-1	-1
COC(=O)[C@]1(C)N[C@H](CN(C)S(=O)(=O)c2ccc(OC(F)(F)F)cc2)[C@@H]2C(=O)N(Cc3ccccc3)C(=O)[C@@H]21	-21*	.	111	4	5
CCC(=O)Nc1ccc2c(c1)C(=O)N(C)C[C@@H](OC)[C@H](C)CN[C@@H](C)CO2	2	.	.	102*	-49
Cc1ccccc1-c1nc(CN2CCC(C(=O)NCCCN3CC(C)CC(C)C3)CC2)c(C)o1 (stereo not given)	.	559*	98	3	9
CC1CC(Nc2ccccc2)c2ccccc2N1C(=O)c1ccco1 (stereo not given)	-28*	-7	85	-1	-1
S=c1[nH]nc2nnc3ccccc3n12	-32*	8	77	2	-6
COC(=O)/C(=N/Nc1ccc(C)cc1)N1CCCc2ccccc21	4	41	63*	.	.
SMILES	Ecoli rRNA inh	SUMO Mot1 rescue	Yeast superoxide	Cneo AK release	PglD inh
Cc1cc(NCc2ccccn2)n2ncc(-c3ccccc3)c2n1	-38*	5	92	-10	-3
Cc1cc(Br)ccc1SCC(=O)OCC(=O)NCc1ccco1	-18*	-8	116	-3	3
O=C(CCc1c[nH]c2ccccc12)Nc1ccc(Nc2ccncc2)cc1	9	.	.	.	.
COCCNC(=O)C[C@@H]1CC[C@H]2[C@@H](COC[C@H](O)CN2Cc2cccc(-c3ccncc3)c2)O1	3	.	.	109*	4
N#C/C(=N\Nc1cccc2ccccc12)c1nnc2n1CCCCC2	23	+	109	.	.
Nc1[nH]c(C(=O)c2ccccc2)c(-c2ccccc2Br)c1C(=O)c1ccccc1	-41*	.	.	.	.
C[C@@H]1CCCCO[C@H](CN(C)C(=O)CCCN(C)C)[C@@H](C)CN([C@H](C)CO)C(=O)c2cc(NC(=O)Cc3ccccc3)ccc2O1	5	.	.	116*	1
COc1ccc(NC(=O)N(C)C[C@H]2OCCCC[C@@H](C)Oc3ccc(NC(=O)Nc4ccc(F)cc4)cc3C(=O)N([C@@H](C)CO)C[C@H]2C)cc1	-2	.	.	2	-1
C[C@@H]1CN([C@H](C)CO)S(=O)(=O)c2ccc(-c3cccnc3)cc2O[C@H]1CN(C)Cc1cccnc1	-1	.	.	.	.
C[C@H](CO)N1C[C@H](C)[C@H](CN(C)Cc2ccc(C(=O)O)cc2)Oc2ccc(NC(=O)Cn3cnnn3)cc2CC1=O	0	.	.	2	1
Cc1ccc(-c2nnc(Nc3ccc(CC(N)=O)cc3)c3ccccc23)cc1S(=O)(=O)NCC1CCCO1 (stereo not given)	-31*	468	92	.	.
Cc1ccccc1-c1nc(CN2CCC(C(=O)NCCCN3CCCC3)CC2)c(C)o1	-4	-1	97	2	1
CC(C)NC(=O)Nc1ccc2c(c1)C(=O)N([C@@H](C)CO)C[C@H](C)[C@H](CN(C)C(=O)c1ccncc1)OCCCC[C@@H](C)O2	3	.	.	1	1
COc1cc2c(cc1Cl)C(=O)C(F)(c1ccccc1)C(=O)N2 (stereo not given)	-29*	-14	117	.	.
O/N=C1\CCCc2ccc3ccccc3c21	-38*	-21	99	-12	6
Nc1ccc(C(O)(C(F)(F)F)C(F)(F)F)cc1	.	4	104	0	-5
Cc1cccc(NC(=O)c2ccc(-c3ccccc3[N+](=O)[O-])o2)c1	-32*	42	106	0	-8
N#Cc1ccc(-c2nc3cc(Cl)ccc3c(=O)n2O)cc1	-49	-3	91	-2	2
CSc1nsc(NN)n1	-33*	.	.	0	3
CCOc1ccc(/C=C2\SC(=S)N(CCCC(=O)NCCCN3CCOCC3)C2=O)cc1	-21*	-29	103	15	-4
O=C(C[C@H]1CC[C@@H]2[C@H](COC[C@@H](O)CN2C(=O)Nc2cc(Cl)cc(Cl)c2)O1)N1CCOCC1	-34*	.	.	2	-2
O=C(c1cc[n+]([O-])cc1)N1CCc2c([nH]c3ccccc23)C1c1ccccc1Cl (stereo not given)	-30*	-9	119	-1	-1
Cc1nn(-c2ccccc2)c(N)c1C(O)(C(F)(F)F)C(F)(F)F	.	23	111	.	.
COc1cc(OC)c(C(=O)C=Cc2ccc(OC)c(OC)c2)c(OC)c1	-11*	.	.	2	-7
Cc1ccc2c(c1)c1c3n2CCN(C(=O)CN2CCN(C)CC2)C3CCC1 (stereo not given)	.	11	97	-7	-1
